# Assay results from ChEMBL document CHEMBL3763158, “Sampangine (a Copyrine Alkaloid) Exerts Biological Activities through Cellular Redox Cycling of Its Quinone and Semiquinone Intermediates” (J Nat Prod, 2015).
# The source made the active and inactive calls. The calls are words filed in the database; no cut-off is given here.
# How the values were obtained:
# T47D [1] = assay: Cytostatic activity against human T47D cells at 1 to 30 uM after 48 hrs by sulforhodamine B assay in presence of ascorbate; type: functional, cell-based
# T47D [2] = assay: Increase in oxygen consumption rate of mitochondrial state 4 respiration in human T47D cells assessed as reinitiation of oligomycin-stalled cellular respiration by Clark-type oxygen electrode assay; type: functional, cell-based
# Outline: (§1)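 Clark electrode oxygen consumption in cells with oligomycin (F0F1-ATPase inhibitor) stalling respiration, then compound added to test reinitiation; FCCP as standard uncoupler reference.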
# T47D [3] = assay: Induction of alteration in […] in human T47D cells assessed as intracellular calcium level at 30 uM after 30 mins by fura-2 dye based fluorescence assay; type: functional, cell-based
# Outline: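 T47D cells loaded with fura-2 per manufacturer's instructions and treated 30 min; per-cell 340/380 nm excitation ratio taken as Ca2+ indicator by live microscopy. Average ± SD of 20 cells.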
# T47D [4] = assay: Inhibition of hypoxia-induced HIF-1 in human T47D cells cotransfected with pHRE-luciferase plasmid at 10 to 30 uM preincubated for 30 mins followed by hypoxia induction measured after 16 hrs by luciferase reporter gene assay; type: cell-based
# Outline: (§2)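 T47D cells transfected with pHRE-luc construct, exposed to hypoxia (1% O2, 16 h) with compound. Luciferase activity read; % inhibition = [1 − (luciferase)compound/(luciferase)control] × 100 against hypoxic media control. Emetine as positive control. Parallel viability by SRB. Average ± SD, n = 3.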
# T47D [5] = assay: Increase in oxygen consumption rate in human T47D cells by oxytherm Clark-type electrode assay; type: functional, cell-based
# Outline: (§3)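 Intact T47D cells; oxygen consumption rate measured by Oxytherm Clark electrode with or without compound, normalized to untreated control. FCCP as positive control. Mean + range of two independent experiments.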
# T47D [6] = assay: Increase in oxygen consumption rate in digitonin permeabilized human T47D cells assessed as reinitiation of sodium azide-stalled cellular respiration by oxytherm Clark-type electrode assay in presence of ascorbate relative to compound alone; type: functional, cell-based
# Outline: (§4)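 Digitonin-permeabilized T47D cells given sequential additions: NaN3 (10 mM) to suppress mitochondrial respiration, then compound (30 μM), solvent (2-propanol, 0.6%) or ascorbate (1 and 5 mM), all final. OCR after each addition normalized to NaN3 value; mean ± range of two experiments.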
# T47D [7] = assay: Cytostatic activity against human T47D cells at 1 to 30 uM after 48 hrs by sulforhodamine B assay; type: functional, cell-based
# T47D [8] = assay: Increase in oxygen consumption rate in digitonin permeabilized human T47D cells assessed as reinitiation of sodium azide-stalled cellular respiration at 30 uM relative to control; type: functional; outline: as §4
# MDA-MB-231 [9] = assay: Cytostatic activity against human MDA-MB-231 cells at 1 to 30 uM after 48 hrs by sulforhodamine B assay in presence of ascorbate; type: functional, cell-based
# T47D [10] = assay: Increase in oxygen consumption rate in digitonin permeabilized human T47D cells at 30 uM relative to control; type: functional; outline: as §4
# Hep 3B2 = assay: Increase in oxygen consumption rate of mitochondrial state 4 respiration in human Hep3B cells assessed as reinitiation of oligomycin-stalled cellular respiration by Clark-type oxygen electrode assay; type: functional, cell-based; outline: as §1
# T47D [11] = assay: Activation of hypoxia-induced HIF-1 in human T47D cells cotransfected with pHRE-luciferase plasmid at 1 to 3 uM preincubated for 30 mins followed by hypoxia induction measured after 16 hrs by luciferase reporter gene assay; type: cell-based; outline: as §2
# T47D [12] = assay: Cytotoxicity against human T47D cells at 1 to 30 uM after 48 hrs by sulforhodamine B assay; type: functional, cell-based
# T47D [13] = assay: Effect on mitochondrial membrane potential in human T47D cells at 30 uM after 30 mins by TMRM dye based fluorescence microscopy; type: functional, cell-based
# Outline: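 T47D cells loaded with TMRM+ (37 °C, 2 h), then compound for 30 min; live epifluorescence imaging, fluorescence quantified per outlined cell in random fields. FCCP as positive control. Average ± SD from 20 cells.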
# Saccharomyces cerevisiae = assay: Increase in oxygen consumption rate in Saccharomyces cerevisiae at 10 to 30 uM by oxytherm Clark-type electrode assay; type: functional, organism-based
# Outline: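 Budding yeast oxygen consumption followed with an Oxytherm Clark electrode, with and without compound. Values normalized to untreated control; average + SD of three independent determinations, p < 0.05 significance versus untreated.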
# [14] = Neurotoxicity against rat CGN assessed as neuronal cell death at 30 uM after 24 hrs by Hoechst 33342/propidium iodide staining based assay; type: toxicity
# Outline: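 Primary cerebellar granule neurons from rat pups, cultured 6–10 days, then exposed 24 h. Stained with Hoechst 33342 and propidium iodide; live (PI negative, healthy nuclei) versus dead or dying (PI positive, or condensed/fragmented nuclei) cells counted.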
# T47D [15] = assay: Increase in oxygen consumption rate in human T47D cells at 30 uM by oxytherm Clark-type electrode assay relative to control; type: functional; outline: as §3
# MDA-MB-231 [16] = assay: Cytotoxicity against human MDA-MB-231 cells at 1 to 30 uM after 48 hrs by sulforhodamine B assay; type: functional, cell-based
# MDA-MB-231 [17] = assay: Cytostatic activity against human MDA-MB-231 cells at 1 to 30 uM after 48 hrs by sulforhodamine B assay; type: functional, cell-based
compound,measurement,setting,value
O=C1c2ccccc2-c2nccc3ccnc1c23 [SAMPANGINE],Activity,T47D [1],Active
same,Activity,T47D [2],Dose-dependent effect
same,Activity,T47D [3],inactive
same,inhibition,T47D [4],Dose-dependent effect
same,Activity,T47D [5],Dose-dependent effect
same,Activity,T47D [6],Dose-dependent effect
same,Activity,T47D [7],Active
same,Activity,T47D [8],48%
same,Activity,MDA-MB-231 [9],Active
same,Activity,T47D [10],46%
same,Activity,Hep 3B2,Active
same,Activity,T47D [11],Dose-dependent effect
same,Activity,T47D [12],Active
same,Activity,T47D [13],Active
same,Activity,Saccharomyces cerevisiae,Active
same,Activity,[14],Toxic
same,Activity,T47D [15],50%
same,fold change (FC),T47D [15],1.5
same,Activity,MDA-MB-231 [16],Active
same,Activity,MDA-MB-231 [17],Active
